ChEMBL document CHEMBL3745673, “Synthesis, antimycobacterial screening and ligand-based molecular docking studies on novel pyrrole derivatives bearing pyrazoline, isoxazole and phenyl thiourea moieties” (Eur J Med Chem, 2016)
Converted amounts (≈) assume the structure as drawn.

Tested on: Mycobacterium tuberculosis
Experiment: Antitubercular activity against multi drug resistant Mycobacterium tuberculosis H37Rv after 5 days by microplate alamar blue assay
Format: functional
Settings: 120 h
Outline: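 Middlebrook 7H9 broth with compounds serially diluted on the plate over ten concentrations from 0.2 to 100. Sealed plates incubated 5 days at 37°C, then a fresh 1:1 mix of Alamar Blue and 10% Tween 80 was added for a further 24 h. Blue wells were scored as no growth and pink wells as growth.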

| SMILES | MIC [µg/mL] |
| --- | --- |
| COc1ccc(/C=C/C(=O)c2ccc(-n3cccc3)cc2)cc1 | 12.5 (≈ 41.2 µM) |
| COc1cc(C2CC(c3cccc([N+](=O)[O-])c3)=NN2C(C)=O)cc(OC)c1OC (centres undefined) | 12.5 (≈ 31.3 µM) |
| CC(=O)Nc1ccc(O)c(C2CC(c3ccc(Cl)cc3)=NN2C(=O)c2ccncc2)c1 (centres undefined) | 3.12 (≈ 7.17 µM) |
| COc1ccc(C2CC(c3ccc(-n4cccc4)cc3)=NN2C(C)=O)cc1OC (centres undefined) | 12.5 (≈ 32.1 µM) |
| Clc1ccc(-c2cc(-c3ccc(-n4cccc4)cc3)on2)cc1 | 50 (≈ 156 µM) |
| Clc1cccc(Cl)c1-c1cc(-c2ccc(-n3cccc3)cc2)on1 | 100 (≈ 282 µM) |
| Cc1ccc(NC(=S)Nc2ccccc2-n2c(C)ccc2C)cc1 | 50 (≈ 149 µM) |
| Brc1ccccc1-c1cc(-c2ccc(-n3cccc3)cc2)on1 | 100 (≈ 274 µM) |
| Clc1cccc(-c2cc(-c3ccc(-n4cccc4)cc3)on2)c1Cl | 25 (≈ 70.4 µM) |
| CC(=O)N1N=C(c2ccc(-n3cccc3)cc2)CC1c1ccc(Cl)cc1Cl (centres undefined) | 25 (≈ 62.8 µM) |
| O=C(/C=C/c1ccccc1Cl)c1ccc(-n2cccc2)cc1 | 25 (≈ 81.2 µM) |
| Cc1ccc(C)n1-c1ccccc1NC(=S)Nc1ccc(Cl)c(Cl)c1 | 6.25 (≈ 16 µM) |
| CC(=O)N1N=C(c2ccc(-n3cccc3)cc2)CC1c1ccc(Cl)cc1 (centres undefined) | 25 (≈ 68.7 µM) |
| Brc1cccc(-c2cc(-c3ccc(-n4cccc4)cc3)on2)c1 | 50 (≈ 137 µM) |
| Fc1ccc(-c2cc(-c3ccc(-n4cccc4)cc3)on2)cc1 | 12.5 (≈ 41.1 µM) |
| O=C(/C=C/c1ccccc1)c1ccc(-n2cccc2)cc1 | 50 (≈ 183 µM) |
| O=C(/C=C/c1ccc(Cl)cc1Cl)c1ccc(-n2cccc2)cc1 | 25 (≈ 73.1 µM) |
| CC(=O)N1N=C(c2ccc(-n3cccc3)cc2)CC1c1ccccc1 (centres undefined) | 25 (≈ 75.9 µM) |
| Cc1ccc(C)n1-c1ccccc1NC(=S)Nc1ccccc1Br | 50 (≈ 125 µM) |
| Clc1ccc(-c2cc(-c3ccc(-n4cccc4)cc3)on2)c(Cl)c1 | 50 (≈ 141 µM) |

| SMILES | MIC [µg/mL] |
| --- | --- |
| Clc1ccccc1-c1cc(-c2ccc(-n3cccc3)cc2)on1 | 25 (≈ 77.9 µM) |
| CC(C)c1ccc(/C=C/C(=O)c2ccc(-n3cccc3)cc2)cc1 | 12.5 (≈ 39.6 µM) |
| Cc1ccc(C)n1-c1ccccc1NC(=S)Nc1ccc(F)cc1 | 1.6 (≈ 4.71 µM) |
| COc1cccc(C2CC(c3ccc(-n4cccc4)cc3)=NN2C(C)=O)c1 (centres undefined) | 6.25 (≈ 17.4 µM) |
| CC(=O)N1N=C(c2ccc(-n3cccc3)cc2)CC1c1ccccc1Br (centres undefined) | 100 (≈ 245 µM) |
| CC(=O)N1N=C(c2ccc(-n3cccc3)cc2)CC1c1c(Cl)cccc1Cl (centres undefined) | 25 (≈ 62.8 µM) |
| O=C(/C=C/c1ccccc1O)c1ccc(-n2cccc2)cc1 | 25 (≈ 86.4 µM) |
| Cc1ccc(C)n1-c1ccccc1NC(=S)Nc1ccccc1 | 50 (≈ 156 µM) |
| NC(=S)N1N=C(C/N=N/NC(=O)c2cccnc2)CC1c1ccccc1 (centres undefined) | 1.25 (≈ 3.4 µM) |
| O=C(/C=C/c1cccc(Cl)c1Cl)c1ccc(-n2cccc2)cc1 | 25 (≈ 73.1 µM) |
| c1coc(-c2cc(-c3ccc(-n4cccc4)cc3)on2)c1 | 25 (≈ 90.5 µM) |
| CC(=O)N1N=C(c2ccc(-n3cccc3)cc2)CC1c1ccco1 (centres undefined) | 25 (≈ 78.3 µM) |
| O=C(/C=C/c1cccc(Oc2ccccc2)c1)c1ccc(-n2cccc2)cc1 | 25 (≈ 68.4 µM) |
| Cc1ccc(C)n1-c1ccccc1NC(=S)Nc1ccc(Cl)cc1 | 50 (≈ 140 µM) |
| CC(=O)N1N=C(c2ccc(-n3cccc3)cc2)CC1c1ccccc1Cl (centres undefined) | 25 (≈ 68.7 µM) |
| COc1ccc(-c2cc(-c3ccc(-n4cccc4)cc3)on2)cc1OC | 12.5 (≈ 36.1 µM) |
| c1ccc(-c2cc(-c3ccc(-n4cccc4)cc3)on2)cc1 | 100 (≈ 349 µM) |
| Cc1ccc(-c2cc(-c3ccc(-n4cccc4)cc3)on2)cc1 | 12.5 (≈ 41.6 µM) |
| COc1ccc(C2CC(c3ccc(-n4cccc4)cc3)=NN2C(C)=O)c(OC)c1 (centres undefined) | 6.25 (≈ 16 µM) |
| Cc1ccc(C)n1-c1ccccc1NC(=S)Nc1ccc([N+](=O)[O-])cc1 | 50 (≈ 136 µM) |

| SMILES | MIC [µg/mL] |
| --- | --- |
| O=C(/C=C/c1c(Cl)cccc1Cl)c1ccc(-n2cccc2)cc1 | 25 (≈ 73.1 µM) |
| O=C(/C=C/c1cccc(Br)c1)c1ccc(-n2cccc2)cc1 | 100 (≈ 284 µM) |
| CC(=O)N1N=C(c2ccc(-n3cccc3)cc2)CC1c1cccc(Cl)c1Cl (centres undefined) | 25 (≈ 62.8 µM) |
| O=C(/C=C/c1ccccc1Br)c1ccc(-n2cccc2)cc1 | 50 (≈ 142 µM) |
| CC(=O)N1N=C(c2ccc(-n3cccc3)cc2)CC1c1ccc(F)cc1 (centres undefined) | 12.5 (≈ 36 µM) |
| O=C(/C=C/c1ccco1)c1ccc(-n2cccc2)cc1 | 50 (≈ 190 µM) |
| COc1cccc(/C=C/C(=O)c2ccc(-n3cccc3)cc2)c1 | 25 (≈ 82.4 µM) |
| Cc1ccc(C)n1-c1ccccc1NC(=S)Nc1cccc(Cl)c1 | 50 (≈ 140 µM) |
| O=C(/C=C/c1ccc(F)cc1)c1ccc(-n2cccc2)cc1 | 12.5 (≈ 42.9 µM) |
| CC(=O)N1N=C(c2ccc(-n3cccc3)cc2)CC1c1cccc(Br)c1 (centres undefined) | 50 (≈ 122 µM) |
| CC(=O)N1N=C(c2ccc(-n3cccc3)cc2)CC1c1ccc(C)cc1 (centres undefined) | 6.25 (≈ 18.2 µM) |
| Cc1ccc(C)n1-c1ccccc1NC(=S)Nc1cccc(Br)c1 | 50 (≈ 125 µM) |
| c1ccc(Oc2cccc(-c3cc(-c4ccc(-n5cccc5)cc4)on3)c2)cc1 | 12.5 (≈ 33 µM) |
| COc1ccc(/C=C/C(=O)c2ccc(-n3cccc3)cc2)cc1OC | 25 (≈ 75 µM) |
| CC(=O)N1N=C(c2ccc(-n3cccc3)cc2)CC1c1cccc(Oc2ccccc2)c1 (centres undefined) | 12.5 (≈ 29.7 µM) |
| COc1ccccc1NC(=S)N1N=C(c2ccc(O)c(C)c2)CC1c1c(Cl)cccc1Cl (centres undefined) | 1.66 (≈ 3.41 µM) |
| O=C(/C=C/c1ccc(Cl)cc1)c1ccc(-n2cccc2)cc1 | 50 (≈ 162 µM) |
| CC[C@@H](CO)NCCN[C@@H](CC)CO [ETHAMBUTOL] | 0.5 (≈ 2.45 µM) |
| CO[C@H]1/C=C/O[C@@]2(C)Oc3c(C)c(O)c4c(O)c(c(/C=N/N5CCN(C)CC5)c(O)c4c3C2=O)NC(=O)/C(C)=C\C=C\[C@H](C)[C@H](O)[C@@H](C)[C@@H](O)[C@@H](C)[C@H](OC(C)=O)[C@@H]1C [RIFAMPIN] | 0.4 (≈ 0.486 µM) |
